Assay results taken from ChEMBL document CHEMBL4321819, “Simple Structural Modifications Converting a Bona fide MDM2 PROTAC Degrader into a Molecular Glue Molecule: A Cautionary Tale in the Design of PROTAC Degraders” (J Med Chem, 2019).
pIC50: −log10 of the molar value. Calls of active or inactive are those of the source. The rule behind the calls is not given here.

Tests used:
[1] = target: T1, E3 ubiquitin-protein ligase Mdm2 (Homo sapiens, UniProt Q00987); assay: Displacement of PMDM6-F fluorescent probe from human recombinant His-tagged MDM2 (1 to 118 residues) after 15 mins by fluorescence polarization assay
How it was run: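 Recombinant human His-tagged MDM2 (residues 1–118) with a FAM-labelled p53-based peptide as fluorescent probe; competitive fluorescence-polarization binding. Mean ± standard error from at least three independent experiments.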
Target sequence in this assay (Q00987 whole entry, the tested form may be a part): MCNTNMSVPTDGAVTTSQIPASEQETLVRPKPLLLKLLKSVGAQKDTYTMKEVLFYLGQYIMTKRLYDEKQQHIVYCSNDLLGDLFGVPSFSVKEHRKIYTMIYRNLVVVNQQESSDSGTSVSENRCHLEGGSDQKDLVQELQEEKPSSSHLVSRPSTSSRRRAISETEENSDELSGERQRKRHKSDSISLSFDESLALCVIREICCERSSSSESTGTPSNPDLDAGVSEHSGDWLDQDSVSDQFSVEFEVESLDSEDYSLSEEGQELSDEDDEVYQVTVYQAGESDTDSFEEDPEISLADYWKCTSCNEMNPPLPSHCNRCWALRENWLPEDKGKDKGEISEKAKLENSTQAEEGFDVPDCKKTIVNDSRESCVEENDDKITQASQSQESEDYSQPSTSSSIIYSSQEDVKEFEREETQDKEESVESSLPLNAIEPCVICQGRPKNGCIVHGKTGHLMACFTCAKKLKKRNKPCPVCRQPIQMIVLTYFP

[2] = target: T1, E3 ubiquitin-protein ligase Mdm2; assay: Induction of MDM2 degradation in human RS4:11 cells assessed as downregulation of MDM2 at 1 to 30 nM after 1 hr by Western blot analysis; type: cell-based
How it was run: (§1)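 Western blots of MDM2 and p53 protein were run on RS4;11 cells (wild-type p53) in RPMI 1640 with 10% FBS. 2×10^6 cells/well were treated at the indicated concentrations for 1 h or 2 h. Lysis was in ice-cold buffer with protease inhibitor, followed by probing with specific antibodies.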
Target sequence in this assay (Q00987 whole entry, looked up, the tested form may be a part): as the sequence (Q00987 whole entry, the tested form may be a part) above

MOLM-13 = assay: Antiproliferative activity against human MOLM13 cells expressing wild type p53 assessed as cell growth inhibition after 4 days by WST-8 assay; type: functional, cell-based; conditions: MOLM-13, 96 h
How it was run: (§2)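 Leukemia cells seeded at 10000–20000 cells/well, breast cancer lines at 5000–10000 cells/well. Serially diluted compound added, then 4 days at 37 °C, 5% CO2. Growth read with WST-8 reagent after at least 1 h, absorbance at 450 nm. RS4;11, MOLM-13 and breast lines were grown in RPMI 1640; MV-4-11 and HL-60 in IMDM; all with 10% FBS. Mean ± SE, at least three independent experiments.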

MDA-MB-231 [3] = assay: Antiproliferative activity against human MDA-MB-231 cells harboring mutant p53 assessed as cell growth inhibition after 4 days by WST-8 assay; type: functional, cell-based; conditions: MDA-MB-231, 96 h; how it was run: as §2
[4] = target: T1, E3 ubiquitin-protein ligase Mdm2; assay: Induction of MDM2 degradation in human RS4:11 cells assessed as upregulation of p53 at 1 to 30 nM after 2 hrs by Western blot analysis; type: cell-based; how it was run: as §1
Target sequence in this assay (Q00987 whole entry, looked up, the tested form may be a part): as the sequence (Q00987 whole entry, the tested form may be a part) above

MDA-MB-468 [5] = assay: Antiproliferative activity against human MDA-MB-468 cells assessed as cell growth inhibition after 4 days in presence of control siRNA for 2 days followed by compound treatment by WST-8 assay; type: functional, cell-based
How it was run: (§3)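 MDA-MB-231 or MDA-MB-468 cells transfected for 2 days using Lipofectamine RNAiMAX with MDM2 siRNA, one of two CRBN siRNAs, or non-targeting control siRNA. Compound then added and growth read by WST-8 at 450 nm.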

MDA-MB-231 [6] = assay: Antiproliferative activity against human MDA-MB-231 cells transfected with MDM2 siRNA assessed as cell growth inhibition after 4 days by WST-8 assay; type: functional, cell-based; conditions: MDA-MB-231, 96 h; how it was run: as §3
RS4-11 [7] = assay: Antiproliferative activity against human RS4:11 cells expressing wild type p53 assessed as cell growth inhibition without interaction with cereblon after 4 days by WST-8 assay; type: functional, cell-based; conditions: RS4-11, 96 h; how it was run: as §2
MDA-MB-231 [8] = assay: Antiproliferative activity against human MDA-MB-231 cells harboring mutant p53 assessed as cell growth inhibition without interaction with cereblon after 4 days by WST-8 assay; type: functional, cell-based; conditions: MDA-MB-231, 96 h
MDA-MB-468 [9] = assay: Antiproliferative activity against human MDA-MB-468 cells harboring mutant p53 assessed as cell growth inhibition without interaction with cereblon after 4 days by WST-8 assay; type: functional, cell-based; conditions: MDA-MB-468, 96 h
MDA-MB-231 [10] = assay: Antiproliferative activity against human MDA-MB-231 cells transfected with CRBN siRNA LQ-021086-10-0002 assessed as cell growth inhibition after 4 days by WST-8 assay; type: functional, cell-based; conditions: MDA-MB-231, 72 h, in the assay text read “after 3 days” for “after 4 days”; how it was run: as §3
MDA-MB-231 [11] = assay: Antiproliferative activity against human MDA-MB-231 cells assessed as cell growth inhibition after 4 days in presence of control siRNA for 3 days followed by compound treatment by WST-8 assay; type: functional, cell-based
MDA-MB-468 [12] = assay: Antiproliferative activity against human MDA-MB-468 cells assessed as cell growth inhibition after 4 days in presence of control siRNA for 3 days followed by compound treatment by WST-8 assay; type: functional, cell-based
[13] = target: T2, Protein cereblon/Eukaryotic peptide chain release factor GTP-binding subunit ERF3A/DNA damage-binding protein 1/Cullin-4A (Homo sapiens) (UniProt Q96SW2+Q16531+Q13619+P15170); assay: Protac activity at GSPT1/CUL4/DDB1/CRBN in human RS4:11/IRMI-2 cells harboring p53 hotspot mutation Y236H/R249G assessed as effect on GSPT1 mRNA level after 3 hrs by qRT-PCR analysis; type: cell-based
[14] = target: T2, Protein cereblon/Eukaryotic peptide chain release factor GTP-binding subunit ERF3A/DNA damage-binding protein 1/Cullin-4A (Homo sapiens); assay: Protac activity at GSPT1/CUL4/DDB1/CRBN in human RS4:11 cells expressing wild type p53 assessed as decrease in GSPT1 protein level after 2 hrs by Western blot analysis; type: cell-based
How it was run: (§4)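 RS4;11 (wild-type p53) or RS4;11/IRMI-2 (MDM2 inhibitor-resistant derivative, mutant p53) cells kept in RPMI 1640 with 10% FBS at 37 °C, 5% CO₂. 2×10^6 cells/well treated at the indicated concentrations and times, then lysed in ice-cold lysis buffer with protease inhibitor. GSPT1 detected by Western blot with a specific antibody.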

[15] = target: T2, Protein cereblon/Eukaryotic peptide chain release factor GTP-binding subunit ERF3A/DNA damage-binding protein 1/Cullin-4A (Homo sapiens); assay: Protac activity at GSPT1/CUL4/DDB1/CRBN in human RS4:11/IRMI-2 cells harboring p53 hotspot mutation Y236H/R249G assessed as decrease in GSPT1 protein level after 2 hrs by Western blot analysis; type: cell-based; how it was run: as §4
[16] = target: T3, Eukaryotic peptide chain release factor GTP-binding subunit ERF3A (Homo sapiens, UniProt P15170); assay: Induction of GSPT1 degradation in human RS4:11 cells measured after 24 hrs by Western blot analysis; type: cell-based
[17] = target: Protein cereblon/Eukaryotic peptide chain release factor GTP-binding subunit ERF3A (Homo sapiens) (UniProt Q96SW2+P15170); assay: Inhibition of cereblon binding with GSPT1 human MDA-MB-468 cells assessed as decrease in GSPT1 degradation at 0.1 uM after 2 hrs in presence of 30 uM lenalidomide by Western blot analysis; type: cell-based
How it was run: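 MDA-MB-231 or MDA-MB-468 cells were treated 2 h with or without 30 μM lenalidomide to block cereblon binding. GSPT1 protein level was then assessed by Western blotting.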

[18] = target: T3, Eukaryotic peptide chain release factor GTP-binding subunit ERF3A; assay: Induction of GSPT1 degradation in human MDA-MB-231 cells transfected with CRBN siRNA LQ-021086-11-0002 assessed as decrease in GSPT1 protein level at 0.1 uM after 2 to 24 hrs by Western blot analysis; type: cell-based
How it was run: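 MDA-MB-231 or MDA-MB-468 cells transfected 2 days with CRBN siRNA (Lipofectamine RNAiMAX; non-targeting siRNA as control), then exposed to 0.1 μM for 2 h or 24 h. Cell culture was RPMI 1640 with 10% FBS at 37 °C, 5% CO2. GSPT1 and cereblon protein were probed by Western blot.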

[19] = target: GSPT1/E3 ubiquitin-protein ligase Mdm2 (Homo sapiens) (UniProt Q00987+P15170); assay: Binding affinity to GSPT1/MDM2 in human MDA-MB-231 cells assessed as GSPT1 degradation at 0.1 to 1 uM after 2 hrs by Western blot analysis; type: cell-based
RS4-11 [20] = assay: Antiproliferative activity against human RS4:11 cells expressing wild type p53 assessed as MDM2-independent cell growth inhibition after 4 days by WST-8 assay; type: functional, cell-based; conditions: RS4-11, 96 h; how it was run: as §2

T2 sequence (P15170 whole entry, looked up): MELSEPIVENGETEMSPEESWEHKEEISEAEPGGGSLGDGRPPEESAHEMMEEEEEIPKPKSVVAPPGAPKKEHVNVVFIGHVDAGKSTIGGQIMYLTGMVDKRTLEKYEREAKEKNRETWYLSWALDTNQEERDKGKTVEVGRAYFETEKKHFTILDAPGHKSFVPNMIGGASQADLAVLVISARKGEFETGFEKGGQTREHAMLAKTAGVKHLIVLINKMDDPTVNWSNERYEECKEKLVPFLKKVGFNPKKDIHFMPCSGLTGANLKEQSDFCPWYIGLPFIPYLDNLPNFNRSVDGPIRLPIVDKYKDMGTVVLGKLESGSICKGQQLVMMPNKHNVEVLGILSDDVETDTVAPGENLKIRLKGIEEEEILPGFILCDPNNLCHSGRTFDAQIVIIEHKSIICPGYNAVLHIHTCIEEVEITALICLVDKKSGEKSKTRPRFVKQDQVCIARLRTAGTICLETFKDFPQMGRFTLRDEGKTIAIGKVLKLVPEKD
T2 sequence (Q13619 whole entry, looked up): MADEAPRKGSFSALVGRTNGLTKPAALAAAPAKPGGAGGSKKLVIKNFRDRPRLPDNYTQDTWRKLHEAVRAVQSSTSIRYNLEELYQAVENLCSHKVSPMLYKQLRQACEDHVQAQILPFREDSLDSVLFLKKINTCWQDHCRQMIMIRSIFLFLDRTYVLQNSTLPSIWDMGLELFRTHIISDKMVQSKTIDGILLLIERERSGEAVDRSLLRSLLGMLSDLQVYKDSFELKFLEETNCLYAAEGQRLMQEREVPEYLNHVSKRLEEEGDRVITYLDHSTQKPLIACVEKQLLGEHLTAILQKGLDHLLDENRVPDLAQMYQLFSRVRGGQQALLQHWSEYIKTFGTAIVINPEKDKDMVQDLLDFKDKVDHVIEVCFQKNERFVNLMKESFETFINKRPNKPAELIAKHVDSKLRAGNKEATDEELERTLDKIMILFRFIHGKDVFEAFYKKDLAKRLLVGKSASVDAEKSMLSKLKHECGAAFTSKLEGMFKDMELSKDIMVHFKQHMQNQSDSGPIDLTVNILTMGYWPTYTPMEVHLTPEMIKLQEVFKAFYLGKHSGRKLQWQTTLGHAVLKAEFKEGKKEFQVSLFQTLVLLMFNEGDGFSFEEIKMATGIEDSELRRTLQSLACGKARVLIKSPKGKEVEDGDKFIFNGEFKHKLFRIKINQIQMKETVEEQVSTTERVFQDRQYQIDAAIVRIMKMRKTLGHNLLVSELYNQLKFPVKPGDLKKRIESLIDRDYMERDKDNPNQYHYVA
T2 sequence (Q16531 whole entry, looked up): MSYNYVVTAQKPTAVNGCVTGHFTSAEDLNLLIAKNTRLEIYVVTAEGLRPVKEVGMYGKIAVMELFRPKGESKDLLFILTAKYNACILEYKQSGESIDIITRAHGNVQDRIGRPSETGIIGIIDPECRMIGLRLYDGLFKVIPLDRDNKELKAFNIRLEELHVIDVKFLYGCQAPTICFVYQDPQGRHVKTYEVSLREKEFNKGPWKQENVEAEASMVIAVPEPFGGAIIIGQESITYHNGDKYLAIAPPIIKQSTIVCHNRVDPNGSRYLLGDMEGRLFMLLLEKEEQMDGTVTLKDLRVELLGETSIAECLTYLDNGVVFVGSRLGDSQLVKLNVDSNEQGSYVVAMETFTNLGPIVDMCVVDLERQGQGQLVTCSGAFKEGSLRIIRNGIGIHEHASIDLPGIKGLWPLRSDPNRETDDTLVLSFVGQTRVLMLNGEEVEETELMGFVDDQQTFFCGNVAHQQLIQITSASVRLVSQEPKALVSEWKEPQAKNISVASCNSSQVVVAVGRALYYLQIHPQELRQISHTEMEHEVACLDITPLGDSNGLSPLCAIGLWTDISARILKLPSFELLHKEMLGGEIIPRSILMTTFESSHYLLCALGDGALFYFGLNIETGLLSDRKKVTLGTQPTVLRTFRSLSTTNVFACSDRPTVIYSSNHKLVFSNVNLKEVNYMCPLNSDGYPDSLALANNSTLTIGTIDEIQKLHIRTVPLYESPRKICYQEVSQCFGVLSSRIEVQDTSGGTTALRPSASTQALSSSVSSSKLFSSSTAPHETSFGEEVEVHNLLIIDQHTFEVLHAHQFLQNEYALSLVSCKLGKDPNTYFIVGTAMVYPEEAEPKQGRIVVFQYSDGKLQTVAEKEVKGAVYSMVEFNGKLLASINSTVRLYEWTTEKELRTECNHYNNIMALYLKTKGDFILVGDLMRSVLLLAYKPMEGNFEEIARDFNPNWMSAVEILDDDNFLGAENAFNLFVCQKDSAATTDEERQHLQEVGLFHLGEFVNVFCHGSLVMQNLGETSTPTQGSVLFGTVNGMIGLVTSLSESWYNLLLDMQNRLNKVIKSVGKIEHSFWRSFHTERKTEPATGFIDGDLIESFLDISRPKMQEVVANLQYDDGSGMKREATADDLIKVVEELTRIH
T2 sequence (Q96SW2 whole entry, looked up): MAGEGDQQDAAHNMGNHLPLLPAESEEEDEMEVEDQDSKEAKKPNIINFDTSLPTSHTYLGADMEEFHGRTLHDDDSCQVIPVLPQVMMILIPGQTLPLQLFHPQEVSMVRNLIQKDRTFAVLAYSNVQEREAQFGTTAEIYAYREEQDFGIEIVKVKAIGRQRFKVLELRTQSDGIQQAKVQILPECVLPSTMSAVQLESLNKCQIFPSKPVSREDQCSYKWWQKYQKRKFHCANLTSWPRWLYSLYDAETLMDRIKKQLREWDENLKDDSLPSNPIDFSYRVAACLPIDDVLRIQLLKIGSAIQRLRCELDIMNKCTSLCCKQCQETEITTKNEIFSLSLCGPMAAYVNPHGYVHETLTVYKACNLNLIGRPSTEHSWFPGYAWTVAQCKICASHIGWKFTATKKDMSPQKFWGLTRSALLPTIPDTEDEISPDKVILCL
T3 sequence (P15170 whole entry): as the sequence (P15170 whole entry, looked up) above
Chain of Protein cereblon/Eukaryotic peptide chain release factor GTP-binding subunit ERF3A (Homo sapiens) (P15170 whole entry, looked up): as above
Chain of Protein cereblon/Eukaryotic peptide chain release factor GTP-binding subunit ERF3A (Homo sapiens) (Q96SW2 whole entry, looked up): as the sequence (Q96SW2 whole entry, looked up) above
Chain of GSPT1/E3 ubiquitin-protein ligase Mdm2 (Homo sapiens) (P15170 whole entry, looked up): as the sequence (P15170 whole entry, looked up) above
Chain of GSPT1/E3 ubiquitin-protein ligase Mdm2 (Homo sapiens) (Q00987 whole entry, looked up): as the sequence (Q00987 whole entry, the tested form may be a part) above

With `O=C1CCC(N2Cc3c(CCCCCNC(=O)[C@@H]4NC5(CCCCC5)[C@@]5(C(=O)Nc6cc(Cl)ccc65)[C@H]4c4cccc(Cl)c4F)cccc3C2=O)C(=O)N1` (stereo partly specified) the pIC50 [1] was 7.17, the Activity [2] was “inactive” and the pIC50 (MOLM-13) was 7.61. For the same molecule, the pIC50 (MDA-MB-231 [3]) was 7.40, the Activity [4] was “inactive” and the pIC50 (MDA-MB-468 [5]) was 7.51. The pIC50 (MDA-MB-231 [6]) was 7.71, the pIC50 (RS4-11 [7]) was 9.77 and the pIC50 (MDA-MB-231 [8]) was 7.40. It also gave a pIC50 (MDA-MB-468 [9]) of 7.58, a pIC50 (MDA-MB-231 [10]) of less than 5.52 and a pIC50 (MDA-MB-231 [11]) of 7.52. The pIC50 (MDA-MB-468 [12]) was 7.21, the Activity [13] was “inactive” and the Activity [14] was “Active”. For the same molecule, the Activity [15] was “Active”, the DC50 [16] was 1.3 nM and the inhibition [17] was “Active”. For the same molecule, the Activity [18] was “inactive”, the Activity [19] was “inactive” and the pIC50 (RS4-11 [20]) was 8.64.
